Data from ChEMBL document CHEMBL5653631, “A Potent and Selective ULK1 Inhibitor Suppresses Autophagy and Sensitizes Cancer Cells to Nutrient Stress” (iScience, 2018).

Assays:
[1] = target: T1, Cytoplasmic tyrosine-protein kinase BMX (Homo sapiens) (UniProt P51813); test: Inhibition of human recombinant BMX at 500 nM in presence of ATP by radiometric assay relative to control
T1 sequence (whole entry): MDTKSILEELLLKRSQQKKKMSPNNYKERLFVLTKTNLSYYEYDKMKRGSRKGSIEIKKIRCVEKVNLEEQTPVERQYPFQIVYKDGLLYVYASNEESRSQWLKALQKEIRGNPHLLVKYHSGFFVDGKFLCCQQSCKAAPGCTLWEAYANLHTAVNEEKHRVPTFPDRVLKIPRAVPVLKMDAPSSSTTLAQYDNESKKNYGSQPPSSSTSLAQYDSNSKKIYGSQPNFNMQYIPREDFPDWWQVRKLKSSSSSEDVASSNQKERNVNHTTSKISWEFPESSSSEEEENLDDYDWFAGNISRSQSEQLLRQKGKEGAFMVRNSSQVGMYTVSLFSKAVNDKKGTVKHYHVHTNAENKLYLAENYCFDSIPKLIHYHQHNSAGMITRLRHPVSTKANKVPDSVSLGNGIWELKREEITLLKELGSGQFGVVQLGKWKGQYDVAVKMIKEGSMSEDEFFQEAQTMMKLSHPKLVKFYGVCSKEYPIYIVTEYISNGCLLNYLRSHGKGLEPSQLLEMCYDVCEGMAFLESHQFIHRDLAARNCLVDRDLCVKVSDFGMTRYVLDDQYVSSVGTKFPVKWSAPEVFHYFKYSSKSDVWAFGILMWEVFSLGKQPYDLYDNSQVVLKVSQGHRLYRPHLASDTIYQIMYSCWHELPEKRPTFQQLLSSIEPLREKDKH
Procedure, shortened: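 Part of a radiometric in vitro activity panel of 327 recombinant human kinases. Each kinase was tested in duplicate at one inhibitor concentration. Activity remaining was expressed as a percentage of the vehicle control, and percent inhibition was taken as 100 minus that value.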

[2] = target: Cyclin-dependent kinase 7 (Homo sapiens) (UniProt P50613); test: Inhibition of human recombinant CDK7 at 500 nM in presence of ATP by radiometric assay relative to control
[3] = target: Casein kinase II subunit alpha' (Homo sapiens) (UniProt P19784); test: Inhibition of human recombinant CK2a2 at 15 nM in presence of ATP by radiometric assay relative to control
[4] = target: Serine/threonine-protein kinase N2 (Homo sapiens) (UniProt Q16513); test: Inhibition of human recombinant PKN2 at 15 nM in presence of ATP by radiometric assay relative to control
[5] = target: SRSF protein kinase 1 (Homo sapiens) (UniProt Q96SB4); test: Inhibition of human recombinant SRPK1 at 15 nM in presence of ATP by radiometric assay relative to control
[6] = target: T2, Ephrin type-B receptor 3 (Homo sapiens) (UniProt P54753); test: Inhibition of human recombinant EphB3 at 40 nM in presence of ATP by radiometric assay relative to control
T2 sequence (whole entry): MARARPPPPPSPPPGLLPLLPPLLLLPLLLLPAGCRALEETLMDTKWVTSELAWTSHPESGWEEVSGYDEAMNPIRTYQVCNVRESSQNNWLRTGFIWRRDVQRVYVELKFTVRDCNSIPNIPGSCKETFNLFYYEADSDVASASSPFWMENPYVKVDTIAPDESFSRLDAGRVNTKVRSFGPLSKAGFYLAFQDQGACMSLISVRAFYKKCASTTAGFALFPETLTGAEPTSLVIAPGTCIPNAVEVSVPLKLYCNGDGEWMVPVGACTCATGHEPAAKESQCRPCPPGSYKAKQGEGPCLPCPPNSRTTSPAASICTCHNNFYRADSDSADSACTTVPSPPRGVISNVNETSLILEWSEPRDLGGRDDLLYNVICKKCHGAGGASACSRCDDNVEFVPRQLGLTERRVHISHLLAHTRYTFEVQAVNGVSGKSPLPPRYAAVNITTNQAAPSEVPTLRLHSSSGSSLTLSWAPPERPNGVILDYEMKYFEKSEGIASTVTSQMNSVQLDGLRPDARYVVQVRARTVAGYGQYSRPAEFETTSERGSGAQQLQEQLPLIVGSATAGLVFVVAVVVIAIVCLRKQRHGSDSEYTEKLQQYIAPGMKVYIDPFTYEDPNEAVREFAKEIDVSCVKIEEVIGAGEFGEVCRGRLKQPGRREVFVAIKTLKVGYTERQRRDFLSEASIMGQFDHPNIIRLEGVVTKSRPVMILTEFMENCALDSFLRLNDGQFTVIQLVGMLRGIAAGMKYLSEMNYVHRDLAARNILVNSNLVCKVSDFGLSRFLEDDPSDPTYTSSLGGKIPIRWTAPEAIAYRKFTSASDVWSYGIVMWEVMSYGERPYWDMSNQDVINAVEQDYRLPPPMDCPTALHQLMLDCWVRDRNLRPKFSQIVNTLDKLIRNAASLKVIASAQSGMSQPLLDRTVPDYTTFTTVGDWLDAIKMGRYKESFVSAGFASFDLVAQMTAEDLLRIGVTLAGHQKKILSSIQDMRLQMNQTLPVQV

[7] = target: Leukocyte tyrosine kinase receptor (Homo sapiens) (UniProt P29376); test: Inhibition of human recombinant LTK at 40 nM in presence of ATP by radiometric assay relative to control
U2OS = test: cells; conditions: Homo sapiens

Sequence of SRSF protein kinase 1 (Homo sapiens) (Q96SB4 whole entry): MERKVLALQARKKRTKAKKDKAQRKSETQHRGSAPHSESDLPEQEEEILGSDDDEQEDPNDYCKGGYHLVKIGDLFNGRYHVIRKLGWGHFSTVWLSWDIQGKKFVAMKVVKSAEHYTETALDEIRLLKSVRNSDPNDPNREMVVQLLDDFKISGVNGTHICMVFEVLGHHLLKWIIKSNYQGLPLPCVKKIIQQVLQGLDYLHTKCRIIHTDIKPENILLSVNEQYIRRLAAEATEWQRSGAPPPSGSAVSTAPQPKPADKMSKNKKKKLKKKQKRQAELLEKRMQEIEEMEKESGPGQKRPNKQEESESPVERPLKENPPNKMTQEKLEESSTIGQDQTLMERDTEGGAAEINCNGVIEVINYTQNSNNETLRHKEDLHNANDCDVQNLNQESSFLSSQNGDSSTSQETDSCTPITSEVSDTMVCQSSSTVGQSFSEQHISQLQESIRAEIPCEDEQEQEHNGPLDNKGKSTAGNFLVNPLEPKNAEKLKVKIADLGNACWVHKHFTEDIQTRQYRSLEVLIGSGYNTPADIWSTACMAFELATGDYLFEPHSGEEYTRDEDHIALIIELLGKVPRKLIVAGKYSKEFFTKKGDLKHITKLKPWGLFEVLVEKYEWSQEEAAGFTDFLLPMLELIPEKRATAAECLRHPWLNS
Sequence of Leukocyte tyrosine kinase receptor (Homo sapiens) (P29376 whole entry): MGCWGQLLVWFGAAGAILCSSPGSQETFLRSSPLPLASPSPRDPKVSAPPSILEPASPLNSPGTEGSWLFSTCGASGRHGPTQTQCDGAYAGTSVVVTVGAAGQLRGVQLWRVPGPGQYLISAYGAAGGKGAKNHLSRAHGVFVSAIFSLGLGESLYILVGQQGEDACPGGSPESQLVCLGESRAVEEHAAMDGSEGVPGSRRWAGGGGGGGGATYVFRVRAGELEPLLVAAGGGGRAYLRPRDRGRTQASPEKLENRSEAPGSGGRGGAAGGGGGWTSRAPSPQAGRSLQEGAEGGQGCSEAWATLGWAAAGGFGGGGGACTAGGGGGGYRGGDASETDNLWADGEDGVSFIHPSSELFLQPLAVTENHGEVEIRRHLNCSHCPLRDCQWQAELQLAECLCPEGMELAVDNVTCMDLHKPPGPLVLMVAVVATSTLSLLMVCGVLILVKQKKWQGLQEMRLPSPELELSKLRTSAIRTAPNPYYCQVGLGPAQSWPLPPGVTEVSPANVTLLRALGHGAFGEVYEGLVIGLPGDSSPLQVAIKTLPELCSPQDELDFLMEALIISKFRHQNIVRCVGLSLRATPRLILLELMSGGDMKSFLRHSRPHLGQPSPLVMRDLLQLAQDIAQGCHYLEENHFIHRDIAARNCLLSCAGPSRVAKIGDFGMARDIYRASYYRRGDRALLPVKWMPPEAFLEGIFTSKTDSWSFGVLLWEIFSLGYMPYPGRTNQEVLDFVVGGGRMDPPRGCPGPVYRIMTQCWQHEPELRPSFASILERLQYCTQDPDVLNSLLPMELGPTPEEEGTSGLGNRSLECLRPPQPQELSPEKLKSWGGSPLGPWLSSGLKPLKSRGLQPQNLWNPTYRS
Sequence of Casein kinase II subunit alpha' (Homo sapiens) (P19784 whole entry, looked up): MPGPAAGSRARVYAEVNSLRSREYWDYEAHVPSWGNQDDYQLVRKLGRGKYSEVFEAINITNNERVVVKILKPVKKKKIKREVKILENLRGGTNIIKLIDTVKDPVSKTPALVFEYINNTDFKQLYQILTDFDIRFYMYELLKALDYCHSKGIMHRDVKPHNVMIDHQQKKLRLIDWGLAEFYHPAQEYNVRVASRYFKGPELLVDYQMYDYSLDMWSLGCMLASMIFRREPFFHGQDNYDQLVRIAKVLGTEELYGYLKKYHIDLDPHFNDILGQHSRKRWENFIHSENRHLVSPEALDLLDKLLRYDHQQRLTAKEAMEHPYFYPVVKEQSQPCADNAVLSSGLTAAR
Sequence of Cyclin-dependent kinase 7 (Homo sapiens) (P50613 whole entry): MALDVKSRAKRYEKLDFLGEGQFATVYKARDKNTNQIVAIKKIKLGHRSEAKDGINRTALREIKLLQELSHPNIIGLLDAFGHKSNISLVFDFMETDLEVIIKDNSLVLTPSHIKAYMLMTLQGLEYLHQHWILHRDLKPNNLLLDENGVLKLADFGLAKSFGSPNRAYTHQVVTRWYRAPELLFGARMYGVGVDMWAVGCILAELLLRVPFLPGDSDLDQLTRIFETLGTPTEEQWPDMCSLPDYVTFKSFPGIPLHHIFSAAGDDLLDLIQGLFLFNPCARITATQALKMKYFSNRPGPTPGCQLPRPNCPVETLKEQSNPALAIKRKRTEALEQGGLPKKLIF
Sequence of Serine/threonine-protein kinase N2 (Homo sapiens) (Q16513 whole entry, looked up): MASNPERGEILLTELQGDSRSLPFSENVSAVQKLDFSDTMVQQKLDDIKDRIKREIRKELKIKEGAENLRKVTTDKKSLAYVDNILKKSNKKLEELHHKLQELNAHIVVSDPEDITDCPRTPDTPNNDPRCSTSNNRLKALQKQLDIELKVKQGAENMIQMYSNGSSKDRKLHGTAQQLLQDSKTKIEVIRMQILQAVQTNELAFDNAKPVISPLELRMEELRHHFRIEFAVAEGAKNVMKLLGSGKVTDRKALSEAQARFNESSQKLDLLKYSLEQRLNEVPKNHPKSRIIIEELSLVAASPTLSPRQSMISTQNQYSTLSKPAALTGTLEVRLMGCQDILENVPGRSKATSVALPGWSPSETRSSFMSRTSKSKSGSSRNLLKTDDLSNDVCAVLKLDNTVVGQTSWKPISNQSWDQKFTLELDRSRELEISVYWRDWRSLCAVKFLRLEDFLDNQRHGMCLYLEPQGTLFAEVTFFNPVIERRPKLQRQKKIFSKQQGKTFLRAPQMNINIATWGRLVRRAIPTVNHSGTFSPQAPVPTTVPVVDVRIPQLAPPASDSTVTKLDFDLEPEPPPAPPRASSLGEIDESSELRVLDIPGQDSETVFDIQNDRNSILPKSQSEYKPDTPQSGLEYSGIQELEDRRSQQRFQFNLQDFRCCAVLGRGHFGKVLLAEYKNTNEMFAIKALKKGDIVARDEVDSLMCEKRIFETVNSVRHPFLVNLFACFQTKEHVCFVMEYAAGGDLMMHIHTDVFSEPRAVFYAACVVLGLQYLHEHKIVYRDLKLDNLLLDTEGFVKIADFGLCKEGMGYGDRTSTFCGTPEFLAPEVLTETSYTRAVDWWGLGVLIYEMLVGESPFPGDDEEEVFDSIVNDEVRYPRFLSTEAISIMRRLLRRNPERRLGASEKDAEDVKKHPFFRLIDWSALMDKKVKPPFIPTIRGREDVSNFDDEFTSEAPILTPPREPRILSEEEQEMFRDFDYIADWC

In the case of `CNC(=O)c1ccccc1Oc1nc(Nc2cc(OC)c(OC)c(OC)c2)ncc1Br`, the inhibition [1] is reported as 16% and the inhibition [2] is reported as 29%.
With `CC(C)[C@H](NC(=O)c1cc(-c2cnn3cc(-c4ccc(OCCN5CCCCC5)cc4)cnc23)cs1)C(F)(F)F` the inhibition [3] was 5%, the inhibition [4] was 0% and the inhibition [5] was 0%.
Compound `O=C(N[C@@H](C1CC1)C(F)(F)F)c1cc(-c2cnn3cc(-c4ccc(F)cc4)cnc23)cs1` has an inhibition [6] of 0%, an inhibition [7] of 0% and an EC50 (U2OS) of 700 nM.
